Drawing on ChEMBL document CHEMBL4219150, “Fragment-Based Approach to Targeting Inosine-5'-monophosphate Dehydrogenase (IMPDH) from Mycobacterium tuberculosis” (J Med Chem, 2018), this text covers alphaKi and inhibition for 43 compounds.

The test system of the first experiment is Mycobacterium tuberculosis. Briefly: Uncompetitive inhibition of Mycobacterium tuberculosis IMPDH deltaCBS mutant assessed as reduction in NADH production preincubated for 5 mins followed by substrate IMP addition at increasing concentration measured for 32 mins in presence of constant concentration of NAD+ by Lineweaver-Burk plot analysis.
Take `COc1ccc(OC(C)C(=O)Nc2ccc(I)cc2)cc1` (stereo unspecified): the alphaKi was 0.86 µM.

The subject of the next experiment is Mycobacterium tuberculosis. Briefly: Inhibition of Mycobacterium tuberculosis IMPDH deltaCBS mutant assessed as reduction in NADH production at 1 mM using IMP as substrate preincubated for 5 mins followed by substrate addition measured for 32 mins in presence of NAD+.
As for `Oc1ccc2ccc(O)cc2c1`, the inhibition (usually the drop in the measured response relative to a control, in per cent) came to 77%.

With `Nc1[nH]ncc1-c1cccc(Br)c1`, the inhibition is 50%.

With `O=C(O)c1ccccc1-n1cccc1`, the inhibition turned out to be 72%.

In the case of `Oc1ccc2ccccc2c1`, the inhibition came out at 57%.

`CC1(C)Cc2cccc(CO)c2O1`: the inhibition came out at 99%.

For `Cc1ccc(-c2nc(C(=O)O)cs2)cc1`, the inhibition came to 88%.

Take `N#Cc1c[nH]c2ccccc12`: the inhibition came out at 51%.

Turning to `Clc1ccc(-c2cnc[nH]2)cc1`, the inhibition is 59%.

Consider `Nc1ccc(-n2ccnc2)cc1`, for which the inhibition was found to be 64%.

As to `Nc1n[nH]c(-c2ccccc2)c1Br`, the inhibition was determined as 53%.

Turning to `COc1ccc2ccc(O)cc2c1`, the inhibition worked out at 66%.

For `CC(=O)Nc1cc(C)ccc1O`, the inhibition was 79%.

`Oc1cccc2ccccc12`: the inhibition worked out at 68%.

`OCc1ccc2sccc2c1`: the inhibition is 53%.

For the compound `Brc1ccc(-c2c[nH]cn2)cc1`, the inhibition was determined as 65%.

Consider `O=C(O)c1cc2cccc(O)c2cc1O`, for which the inhibition is 98%.

Turning to `O=C(O)c1cc2sccc2s1`, the inhibition worked out at 86%.

A further experiment concerns Mycobacterium tuberculosis. Briefly: Uncompetitive inhibition of Mycobacterium tuberculosis IMPDH deltaCBS mutant. Put shortly: (§1)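 Enzyme was Mth IMPDH ΔCBS expressed in E. coli BL21(DE3) at 18°C with 500 µM IPTG, then Ni-IMAC purified, TEV-cleaved and run on gel filtration; assay buffer and 37°C conditions as in the activity assay. […] Initial rates were fit to uncompetitive or mixed inhibition equations, and the pattern was read from Lineweaver-Burk plots.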
Take `Cc1n[nH]c(C)c1S(=O)(=O)Nc1ccc2c[nH]nc2c1`: the alphaKi was 0.22 µM.

The compound `O=C(C1CCCCC1)N1CCN(S(=O)(=O)c2ccc3cnccc3c2)CC1` had an alphaKi of 0.12 µM.

The subject of another experiment is Mycobacterium tuberculosis. Briefly: Uncompetitive inhibition of Mycobacterium tuberculosis IMPDH deltaCBS mutant expressed in Escherichia coli BL21(DE3) in presence of IMP and NAD+. Put shortly: as §1
Consider `COc1c(C)c2c(c(O)c1C/C=C(\C)Cn1cc(COC[C@H]3O[C@@H](n4cnc5c(N)ncnc54)[C@H](O)[C@@H]3O)nn1)C(=O)OC2`, for which the alphaKi turned out to be 1 µM.

As for `C=C(C)c1cccc(C(C)(C)NC(=O)Nc2ccc(Cl)c(C(=O)N(C)C)c2)c1`, the alphaKi is 0.009 µM.

The next experiment has as its system Mycobacterium tuberculosis. Briefly: Inhibition of Mycobacterium tuberculosis IMPDH deltaCBS mutant assessed as reduction in NADH production using IMP as substrate at 10 uM preincubated for 5 mins followed by substrate addition measured for 32 mins in presence of NAD+.
Take `CC(Oc1ccc(-c2cn(C)cn2)cc1)C(=O)Nc1ccc(I)cc1` (stereo unspecified): the inhibition amounted to 97%.

For the compound `COc1ccc(-c2c[nH]c(NC(=O)C(C)Oc3ccc(-c4cn(C)cn4)cc3)n2)cc1` (stereo unspecified), the inhibition amounted to 95%.

`COc1ccc(OC(C)C(=O)Nc2ccc(I)cc2)cc1` (stereo unspecified): the inhibition was determined as 92%.

Consider `CC(Oc1ccc(-c2cn(C)cn2)cc1)C(=O)Nc1nc(-c2ccc(Br)cc2)co1` (stereo unspecified), for which the inhibition was found to be 83%.

`C[C@H](Oc1ccc(-c2cn(C)cn2)cc1)C(=O)Nc1nc(-c2ccc(Br)cc2)c[nH]1`: the inhibition was found to be 99%.

`CC(Oc1ccc(-c2cn(C)cn2)cc1)C(=O)Nc1nc(-c2ccc(I)cc2)c[nH]1` (stereo unspecified): the inhibition is 96%.

`CC(Oc1ccc(-c2cn(C)cn2)cc1)C(=O)Nc1ccccc1` (stereo unspecified): the inhibition was determined as 4%.

In the case of `CC(Oc1ccc(-c2cn(C)cn2)cc1)C(=O)Nc1nc(-c2ccccc2)c[nH]1` (stereo unspecified), the inhibition was found to be 77%.

On to `CC(Oc1ccc(-c2cn(C)cn2)cc1)C(=O)Nc1nc(-c2ccc(Br)cc2)c[nH]1` (stereo unspecified), for which the inhibition stood at 99%.

With `CC(Oc1ccc(-c2cn(C)cn2)cc1)C(=O)Nc1nc(-c2ccc(N3CCOCC3)cc2)c[nH]1` (stereo unspecified), the inhibition stood at 94%.

The next experiment concerns Mycobacterium tuberculosis. Briefly: Mixed-type inhibition of Mycobacterium tuberculosis IMPDH deltaCBS mutant assessed as reduction in NADH production preincubated for 5 mins followed by substrate IMP addition at increasing concentration measured for 32 mins in presence of constant concentration of NAD+ by Lineweaver-Burk plot analysis.
Consider `Cc1ccc(-c2nc(C(=O)O)cs2)cc1`, for which the alphaKi was 398 µM.

The test system of a further experiment is Mycobacterium tuberculosis. Briefly: Inhibition of Mycobacterium tuberculosis IMPDH deltaCBS mutant assessed as reduction in NADH production using IMP as substrate at 100 uM preincubated for 5 mins followed by substrate addition measured for 32 mins in presence of NAD+.
For `O=C(CSc1nc(-c2ccc(Br)cc2)c[nH]1)Nc1ccc(-c2c[nH]cn2)cc1`, the inhibition was 20%.

Take `O=C(CSc1nc(-c2ccc(Br)cc2)c[nH]1)Nc1ccc(I)cc1`: the inhibition is 30%.

On to `O=C(O)CSc1nc(-c2ccccc2)c[nH]1`, for which the inhibition was less than 5%.

In the case of `CC(C)NC(=O)CSc1nc(-c2ccccc2)c[nH]1`, the inhibition is less than 5%.

In the case of `O=C(CSc1nc(-c2ccccc2)c[nH]1)Nc1ccc2occc2c1`, the inhibition is 36%.

`O=C(CSc1nc(-c2ccc(Br)cc2)c[nH]1)Nc1ccccc1`: the inhibition worked out at 13%.

Turning to `O=C(CSc1nc(-c2ccc(Br)cc2)c[nH]1)Nc1ccc2occc2c1`, the inhibition was 31%.

For the compound `O=C(CSc1nc(-c2ccccc2)c[nH]1)Nc1ccc(I)cc1`, the inhibition came out at 46%.

Turning to `O=C(CSc1ncc(-c2ccccc2)[nH]1)Nc1ccccc1`, the inhibition is less than 5%.

Take `O=C(NCc1ncc(-c2ccc(Br)cc2)[nH]1)Nc1ccc(-c2c[nH]cn2)cc1`: the inhibition came to 56%.

As for `O=C(O)CSc1nc(-c2ccc(Br)cc2)c[nH]1`, the inhibition was less than 5%.

Regarding `Brc1ccc(-c2c[nH]cn2)cc1`, the inhibition is less than 5%.

In the case of `O=C(CSc1nc(-c2ccccc2)c[nH]1)Nc1ccc(-c2c[nH]cn2)cc1`, the inhibition stood at 24%.
